Data on two compounds can be found in ChEMBL document CHEMBL1154352, “Toll-like receptor 7 selective synthetic oligoribonucleotide agonists: synthesis and structure-activity relationship studies” (J Med Chem, 2009).

SMILES strings stand for the structures. Calls of active or inactive are those of the source. No cut-off for these calls is given here.

The target of assay [1] is T1, Toll-like receptor 7 (Homo sapiens) (UniProt Q9NYK1).
T1 sequence (whole entry): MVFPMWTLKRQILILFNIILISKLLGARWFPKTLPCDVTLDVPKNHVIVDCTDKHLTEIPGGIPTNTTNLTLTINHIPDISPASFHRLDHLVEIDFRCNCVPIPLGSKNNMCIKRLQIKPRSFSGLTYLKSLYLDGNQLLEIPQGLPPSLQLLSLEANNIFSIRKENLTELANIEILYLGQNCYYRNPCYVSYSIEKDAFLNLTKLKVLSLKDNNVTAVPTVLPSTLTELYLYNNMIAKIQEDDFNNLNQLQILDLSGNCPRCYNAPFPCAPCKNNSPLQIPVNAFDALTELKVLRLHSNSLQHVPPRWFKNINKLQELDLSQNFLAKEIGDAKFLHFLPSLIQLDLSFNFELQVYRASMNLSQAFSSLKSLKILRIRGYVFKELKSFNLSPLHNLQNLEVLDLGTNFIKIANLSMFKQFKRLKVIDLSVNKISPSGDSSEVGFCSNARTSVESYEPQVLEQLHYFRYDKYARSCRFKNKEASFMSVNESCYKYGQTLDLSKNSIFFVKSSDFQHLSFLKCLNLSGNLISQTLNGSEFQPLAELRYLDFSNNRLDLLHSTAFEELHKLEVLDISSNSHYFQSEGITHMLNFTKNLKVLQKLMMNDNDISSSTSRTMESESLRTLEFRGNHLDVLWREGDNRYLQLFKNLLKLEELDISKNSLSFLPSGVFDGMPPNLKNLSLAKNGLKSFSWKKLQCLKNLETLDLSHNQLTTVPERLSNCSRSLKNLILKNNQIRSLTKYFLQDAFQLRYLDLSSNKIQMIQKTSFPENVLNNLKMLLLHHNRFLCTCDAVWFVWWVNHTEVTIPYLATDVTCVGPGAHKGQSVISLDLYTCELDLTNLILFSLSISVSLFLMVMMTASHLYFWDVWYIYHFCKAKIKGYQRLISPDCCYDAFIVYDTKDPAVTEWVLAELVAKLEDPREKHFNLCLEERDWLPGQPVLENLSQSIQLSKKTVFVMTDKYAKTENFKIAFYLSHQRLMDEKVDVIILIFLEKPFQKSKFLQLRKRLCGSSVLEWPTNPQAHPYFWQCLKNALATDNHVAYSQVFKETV
Description: Activation of human TLR7 expressed in HEK293XL assessed as fold induction of NF-kappaB activity at 50 ug/ml after 18 hrs by reporter gene assay relative to control. Put shortly:
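HEK293 cells stably expressing human TLR7 or TLR8, transiently transfected with SEAP reporter plasmid; medium replaced, SIMRA compounds added, 18 h incubation. Supernatant SEAP measured by QuantiBlue; expressed as fold increase in NF-κB activity over PBS control. Tabulated data at 50 μg/mL, representative of three independent experiments.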

Assay [2] has as its target T2, Toll-like receptor 9 (Mus musculus) (UniProt Q9EQU3).
T2 sequence (whole entry): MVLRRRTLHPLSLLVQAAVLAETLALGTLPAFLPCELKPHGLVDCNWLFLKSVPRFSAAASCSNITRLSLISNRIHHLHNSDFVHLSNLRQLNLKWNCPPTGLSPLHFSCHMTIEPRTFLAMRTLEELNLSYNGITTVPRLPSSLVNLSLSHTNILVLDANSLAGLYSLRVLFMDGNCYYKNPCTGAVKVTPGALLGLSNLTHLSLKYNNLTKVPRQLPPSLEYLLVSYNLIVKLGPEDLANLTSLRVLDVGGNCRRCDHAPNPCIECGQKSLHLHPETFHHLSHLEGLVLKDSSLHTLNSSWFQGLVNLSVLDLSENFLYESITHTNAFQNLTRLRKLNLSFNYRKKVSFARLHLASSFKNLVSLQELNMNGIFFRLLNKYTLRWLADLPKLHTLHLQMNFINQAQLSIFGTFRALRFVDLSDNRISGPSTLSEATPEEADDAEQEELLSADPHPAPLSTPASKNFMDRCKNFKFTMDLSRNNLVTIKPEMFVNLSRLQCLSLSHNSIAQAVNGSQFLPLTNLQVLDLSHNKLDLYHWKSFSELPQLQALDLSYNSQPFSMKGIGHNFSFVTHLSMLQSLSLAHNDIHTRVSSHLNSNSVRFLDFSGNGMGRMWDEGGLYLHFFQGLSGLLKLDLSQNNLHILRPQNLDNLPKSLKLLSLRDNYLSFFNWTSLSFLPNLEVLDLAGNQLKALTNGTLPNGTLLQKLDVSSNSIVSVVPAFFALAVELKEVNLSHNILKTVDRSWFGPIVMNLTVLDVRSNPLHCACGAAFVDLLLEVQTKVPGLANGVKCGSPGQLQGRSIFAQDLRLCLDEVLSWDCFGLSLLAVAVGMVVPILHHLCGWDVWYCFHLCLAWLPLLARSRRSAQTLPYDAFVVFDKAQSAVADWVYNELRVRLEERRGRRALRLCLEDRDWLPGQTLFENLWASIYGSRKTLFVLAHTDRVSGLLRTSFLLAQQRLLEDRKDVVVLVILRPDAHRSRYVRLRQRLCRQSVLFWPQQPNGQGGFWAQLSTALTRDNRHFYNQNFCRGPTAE
Put plainly: Activation of mouse TLR9 expressed in HEK293 assessed as induction of NF-kappaB activity reporter gene assay. It counts as cell-based. Background: In a reporter assay the amount or activity of a reporter protein is the signal.

Assay [3] relates to Splenocyte. Put plainly: Immunomodulatory activity in C57BL/6 mouse splenocytes bearing TLR7 receptor assessed as IL12 release at 100 ug/ml after 24 hrs by ELISA. It counts as functional, cell-based. Put shortly: (§1)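 C57BL/6 splenocytes in RPMI 1640 with 10% FBS, penicillin/streptomycin, 2 mM L-glutamine, plated at 5 × 10^6 cells/mL; compounds in PBS added, 37 °C for 24 h. Supernatant IL-12 and IL-6 by ELISA; representative of three independent experiments.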

In assay [4] the test system is PBMC. Put plainly: Immunomodulatory activity in human PBMC assessed as induction of IL12 at 100 ug/ml after 24 hrs. It counts as functional, cell-based. Put shortly: (§2)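 Human PBMCs plated at 5 × 10^6 cells/mL; compounds dissolved in PBS added at various concentrations, 37 °C for 24 h. Supernatant cytokines/chemokines quantified with human Luminex multiplex kit.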

For assay [5], the system named is PBMC. Put plainly: Immunomodulatory activity in human PBMC assessed as induction of TNFalpha at 100 ug/ml after 24 hrs. Format: functional, cell-based. In a few lines:
as §2

For assay [6], the system named is Splenocyte. Description: Immunomodulatory activity in C57BL/6 mouse splenocytes bearing TLR7 receptor assessed as IL6 release at 100 ug/ml after 24 hrs by ELISA. It counts as functional, cell-based. Put shortly: as §1
On the technique in general: In an ELISA, binding on a coated surface is turned into a signal by an enzyme label.

Turning to `Nc1ccn([C@@H]2O[C@H](COP(=O)(S)O[C@H]3[C@@H](O)[C@H](n4cnc5c(N)ncnc54)O[C@@H]3COP(=O)(S)O[C@H]3[C@@H](O)[C@H](n4cnc5c(N)ncnc54)O[C@@H]3CO)[C@@H](OP(=O)(S)OC[C@H]3O[C@@H](n4ccc(=O)[nH]c4=O)[C@H](O)[C@@H]3OP(=O)(S)OC[C@H]3O[C@@H](n4ccc5c(=O)[nH]c(N)nc54)[C@H](O)[C@@H]3OP(=O)(S)OC[C@H]3O[C@@H](n4cnc5c(N)ncnc54)[C@H](O)[C@@H]3OP(=O)(S)OC[C@H]3O[C@@H](n4cnc5c(N)ncnc54)[C@H](O)[C@@H]3OP(=O)(S)OC[C@H]3O[C@@H](n4ccc5c(=O)[nH]c(N)nc54)[C@H](O)[C@@H]3OP(=O)(S)OC[C@H]3O[C@@H](n4ccc(N)nc4=O)[C@H](O)[C@@H]3OP(=O)(S)OC[C@H]3O[C@@H](n4ccc(=O)[nH]c4=O)[C@H](O)[C@@H]3OP(=O)(S)OC[C@H]3O[C@@H](n4ccc5c(=O)[nH]c(N)nc54)[C@H](O)[C@@H]3OP(=O)(S)OCC(O)COP(=O)(S)O[C@H]3[C@@H](O)[C@H](n4ccc5c(=O)[nH]c(N)nc54)O[C@@H]3COP(=O)(S)O[C@H]3[C@@H](O)[C@H](n4ccc(=O)[nH]c4=O)O[C@@H]3COP(=O)(S)O[C@H]3[C@@H](O)[C@H](n4ccc(N)nc4=O)O[C@@H]3COP(=O)(S)O[C@H]3[C@@H](O)[C@H](n4ccc5c(=O)[nH]c(N)nc54)O[C@@H]3COP(=O)(S)O[C@H]3[C@@H](O)[C@H](n4cnc5c(N)ncnc54)O[C@@H]3COP(=O)(S)O[C@H]3[C@@H](O)[C@H](n4cnc5c(N)ncnc54)O[C@@H]3COP(=O)(S)O[C@H]3[C@@H](O)[C@H](n4ccc5c(=O)[nH]c(N)nc54)O[C@@H]3COP(=O)(S)O[C@H]3[C@@H](O)[C@H](n4ccc(=O)[nH]c4=O)O[C@@H]3COP(=O)(S)O[C@H]3[C@@H](O)[C@H](n4ccc(N)nc4=O)O[C@@H]3COP(=O)(S)O[C@H]3[C@@H](O)[C@H](n4cnc5c(N)ncnc54)O[C@@H]3COP(=O)(S)O[C@H]3[C@@H](O)[C@H](n4cnc5c(N)ncnc54)O[C@@H]3CO)[C@H]2O)c(=O)n1` (some centres not stated), the fold change (FC) in assay [1] was 18.4. Besides, the outcome in assay [2] was inactive. For the same compound, the outcome in the assay on Splenocyte [3] and with Splenocyte [6] was Active. Besides, the Activity with PBMC [4] stood at 240 pg/mL; in the assay on PBMC [5] it was 3.5 pg/mL.

As for `Nc1ccn([C@@H]2O[C@H](COP(=O)(S)O[C@H]3[C@@H](O)[C@H](n4cnc5c(N)ncnc54)O[C@@H]3CO)[C@@H](OP(=O)(S)OC[C@H]3O[C@@H](n4ccc(=O)[nH]c4=O)[C@H](O)[C@@H]3OP(=O)(S)OC[C@H]3O[C@@H](n4ccc(=O)[nH]c4=O)[C@H](O)[C@@H]3OP(=O)(S)OC[C@H]3O[C@@H](n4ccc5c(=O)[nH]c(N)nc54)[C@H](O)[C@@H]3OP(=O)(S)OC[C@H]3O[C@@H](n4cnc5c(N)ncnc54)[C@H](O)[C@@H]3OP(=O)(S)OC[C@H]3O[C@@H](n4cnc5c(N)ncnc54)[C@H](O)[C@@H]3OP(=O)(S)OC[C@H]3O[C@@H](n4ccc5c(=O)[nH]c(N)nc54)[C@H](O)[C@@H]3OP(=O)(S)OC[C@H]3O[C@@H](n4ccc(N)nc4=O)[C@H](O)[C@@H]3OP(=O)(S)OC[C@H]3O[C@@H](n4ccc(=O)[nH]c4=O)[C@H](O)[C@@H]3OP(=O)(S)OC[C@H]3O[C@@H](n4ccc(=O)[nH]c4=O)[C@H](O)[C@@H]3OP(=O)(S)OCC(O)COP(=O)(S)O[C@H]3[C@@H](O)[C@H](n4ccc(=O)[nH]c4=O)O[C@@H]3COP(=O)(S)O[C@H]3[C@@H](O)[C@H](n4ccc(=O)[nH]c4=O)O[C@@H]3COP(=O)(S)O[C@H]3[C@@H](O)[C@H](n4ccc(N)nc4=O)O[C@@H]3COP(=O)(S)O[C@H]3[C@@H](O)[C@H](n4ccc5c(=O)[nH]c(N)nc54)O[C@@H]3COP(=O)(S)O[C@H]3[C@@H](O)[C@H](n4cnc5c(N)ncnc54)O[C@@H]3COP(=O)(S)O[C@H]3[C@@H](O)[C@H](n4cnc5c(N)ncnc54)O[C@@H]3COP(=O)(S)O[C@H]3[C@@H](O)[C@H](n4ccc5c(=O)[nH]c(N)nc54)O[C@@H]3COP(=O)(S)O[C@H]3[C@@H](O)[C@H](n4ccc(=O)[nH]c4=O)O[C@@H]3COP(=O)(S)O[C@H]3[C@@H](O)[C@H](n4ccc(=O)[nH]c4=O)O[C@@H]3COP(=O)(S)O[C@H]3[C@@H](O)[C@H](n4ccc(N)nc4=O)O[C@@H]3COP(=O)(S)O[C@H]3[C@@H](O)[C@H](n4cnc5c(N)ncnc54)O[C@@H]3CO)[C@H]2O)c(=O)n1` (some centres not stated), the fold change (FC) in assay [1] stood at 23.7. Also, in assay [2], the outcome was inactive. In addition, the outcome in the assay on Splenocyte [3] and in the assay with Splenocyte [6] was Active. Moreover, the Activity turned out to be 442 pg/mL with PBMC [4] and 170 pg/mL in the assay with PBMC [5].
